Jurkat NFkB inh: lowers PMA/ionomycin-induced NF-kB signal in Jurkat cells. 330,000 compounds, 0.53% hits. PMA/ionomycin-induced NF-kB luciferase reporter, luminescence. inhibition, % at 4 µM; in the data active = inhibition above about 50%
697 NFkB inh: lowers PMA/ionomycin-induced NF-kB signal in 697 B cells | 697 B-cell NF-kB luciferase reporter, 16 h | inhibition, % at 4 µM | 330,000 compounds, 0.33% hits | AID 435022; in the data active = inhibition above about 35%
CHOP UPR activ: apoptotic UPR (CHOP) activation; 330,000 compounds, 0.34% hits; CHO-CHOP luciferase reporter, luminescence; percent of tunicamycin response over DMSO baseline; activation, % at 10 µM; AID 449763;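 active = at 10 µM dose, activation of 40% or more, normalized to positive control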;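 note: 100% = tunicamycin at 10 µg/mL and 0% = DMSO alone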
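Test system: CHO CHOP reporter cells. Input: 500 CHO-CHOP cells per well. Medium: F12 with 10% FBS. Technique: luciferase luminescence. Measure: percent activation relative to tunicamycin control. Dosing: 10 µM compound, 0.5% DMSO. Timing: 16-18 h cell attachment, then 6 h compound exposure, 37 °C.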
UPR XBP1 act: adaptive UPR (XBP1) activation; CHO-XBP1 luciferase reporter, IRE1-XBP1 UPR activation, luminescence; percent of tunicamycin response, DMSO as zero; activation, % at 20 µM; AID 463104; 330,000 compounds, 0.33% hits;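 active = versus positive control, 20 µM dose yields 30% or more activation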;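 note: 100% = tunicamycin at 10 µg/mL and 0% = DMSO only wells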
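incubation = overnight seeding at 37 °C, 6 h compound treatment at 37 °C | assay system = CHO-XBP1 cells stably carrying IRE1-XBP1-driven luciferase reporter | input = 1000 cells per well | detection = luciferase luminescence | dosing = single point, 20 µM final compound, 1% DMSO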
CRFR2-BP antag: antagonists of CRF-binding protein/CRF-R2 receptor complex | HEK293 CRF-R2/CRF-BP, CRF-induced calcium fluorescence | inhibition, % at 11.8 µM | 350,000 compounds, 0.59% hits | AID 588475;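 active = inhibition of the ligand-induced calcium signal above about 50% at the single tested concentration, limit read from the data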
697 NFkB conf: inhibitors of the PMA/ionomycin-induced NF-kB reporter in 697 B cells, retest | AID 449746 | 2,000 compounds, 35% hits | shares compounds with 697 NFkB inh | inhibition, % at 4 µM | 697 B-cell NF-kB luciferase, 16 h; in the data active = inhibition mostly above about 28%, no sharp cut-off; inactive = mostly below about 22%
An asterisk follows results filed as active; i = inactive; . = no result shown. Most compounds without a hit are left out; they make up all but 1.8% or so of the library.

SMILES | Jurkat NFkB inh | 697 NFkB inh | CHOP UPR activ | UPR XBP1 act | CRFR2-BP antag | 697 NFkB conf
c1ccc2nc(-c3nc4ccccc4[nH]3)ccc2c1 | -116 | -274 | -5 | -11 | -17 | -343
Cn1c(=O)c(C(=O)Nc2ccccn2)c(O)c2ccccc21 | -75 | -300 | 4 | -2 | -32 | -250
O=C(COC(=O)CCC(=O)c1ccc(F)cc1)NCCc1ccccc1 | 12 | 16 | 0 | -1 | 0 | .
CCOC(=O)c1c(NC(=O)COC(=O)c2ccc([N+](=O)[O-])cc2)sc(C(=O)N(C)C)c1C | 11 | 21 | 0 | 1 | 0 | .
NC(=O)c1c(NC(NC(=O)c2ccco2)(C(F)(F)F)C(F)(F)F)sc2c1CCCC2 | 11 | 39* | 0 | -1 | 1 | 7
N=c1ccn2c(n1)O[C@H]1[C@H](O)[C@@H](CO)O[C@H]12 | 38 | 52* | -1 | -1 | 3 | 45*
CC(=O)Nc1sc2c(c1C(c1ccc(F)cc1)N1CCOCC1)CCCC2 (centres undefined) | -6 | 37* | 1 | -3 | 24 | -19
COC(=O)/C(=C1/Oc2ccc(C(C)(C)C)cc2S1)C(F)(F)F | -78 | -73 | 4 | -3 | -17 | .
COc1ccc(NC(=O)Cc2ccccc2)cn1 | 4 | 23 | -1 | -1 | -5 | .
COc1ccc2nc(Sc3c([N+](=O)[O-])nc(C)n3Cc3ccccc3)[nH]c2c1 | -9 | 39* | 1 | 0 | -17 | 47*
CCOC(=O)C1CN(S(=O)(=O)c2ccccc2)C1 | 3 | 6 | 7 | -2 | 18 | .
O=C(c1cccc(S(=O)(=O)N2CCc3ccccc32)c1)N1CCN(c2ccccn2)CC1 | -60 | i | 1 | 0 | 4 | i
CCc1ccc(S(=O)(=O)Nc2cccc(-c3ccc4nnc(C)n4n3)c2)s1 | 18 | 38* | 0 | 3 | -9 | 10
O=C(NC12CC3CC(CC(C3)C1)C2)c1ccc(-c2cccc(Cl)c2)o1 | -138 | -166 | 8 | 7 | -4 | .
COc1cc2c(cc1OC)C(COc1ccc(F)cc1)N(C(C)=O)CC2 (centres undefined) | 45 | -12 | 0 | -1 | -3 | .
CCOc1cc(/C=N\NC(=O)c2ccc(NC(=O)C(C)(C)C)cc2)ccc1OC(=O)c1ccc(C)cc1 | -21 | -5 | 6 | 5 | 8 | .
Cc1ccccc1OCC(=O)Nc1ccc(N2CCN(C)CC2)c(Cl)c1 | -78 | -42 | 5 | 3 | -6 | .
Cc1nnc2ccc(-c3ccc(NS(=O)(=O)c4ccccc4)cc3)nn12 | 11 | 38* | 2 | 7 | 2 | 21
CC(=O)C1=C(O)C(=O)N(c2ccccn2)C1c1cccc(F)c1 (centres undefined) | -24 | -4 | 2 | 4 | -6 | .
O=c1cccc2c1c1cc[nH]c3ccc(=O)n2c31 | 24 | 56* | 3 | 5 | -27 | 52*
N#Cc1ccc2sn(-c3ccccc3)c(=O)c2c1 | . | . | . | . | -14 | .
CCOC(=O)c1c(C)[nH]c(C(=O)OCC(=O)NCc2ccccc2)c1C | -4 | 5 | 2 | 3 | 16 | .
CC(=O)Nc1cc(C)nn1-c1nc(C)cc(C)n1 | 6 | 11 | 4 | -3 | -3 | .
COC(=O)c1cccc(NC(=O)c2onc3c2CCCC3)c1 | -74 | -151 | 1 | -2 | 25 | .
COc1ccccc1N1CCN(C(=O)NCc2ccc(Cl)cc2)CC1 | 20 | -2 | 2 | -1 | -8 | .
SMILES | Jurkat NFkB inh | 697 NFkB inh | CHOP UPR activ | UPR XBP1 act | CRFR2-BP antag | 697 NFkB conf
O=C1CC(c2ccc3c(c2)OCO3)CN1 (centres undefined) | 24 | 38* | -2 | 5 | 8 | 12
COc1ccc(N2CCN(CCCn3c(=S)[nH]c4ccccc4c3=O)CC2)cc1 | -34 | -309 | 0 | -7 | 5 | -18
O=C(Nc1cccc2ccccc12)c1ccc(OC(=S)N2CCOCC2)cc1 | -130 | -366 | 8 | 2 | -1 | -419
COc1ccc(-c2n(CC(=O)OC3CC(C)CCC3C(C)C)c3ccccc3[n+]2C)cc1 (centres undefined) | . | . | . | . | -32 | .
Cc1nn2cc(-c3ccc(-c4ccccc4)cc3)nc2s1 | -107 | -331 | -1 | -5 | -15 | -328
O=C(COc1cccnc1[N+](=O)[O-])Nc1cc(S(=O)(=O)N2CCCCC2)ccc1Cl | 8 | -3 | 0 | -2 | -11 | .
Cc1ccccc1Nc1nc(N)nc(COC(=O)c2cccn2C)n1 | -51 | -57 | 3 | 3 | 4 | .
Cc1ccc(-n2nc3c(=O)n(CCCC(=O)NCc4ccc(F)cc4)nc(C)c3c2C)cc1 | 21 | 39* | 1 | 0 | -8 | 5
COC(=O)c1c(-c2ccc(N(C)C)cc2)sc2ccc(OC)cc12 | -6 | 53* | 6 | 5 | -5 | 62*
CCn1c(=O)cc(SCC(=O)N2CCN(C3CCCCC3)CC2)c2ccccc21 | 14 | 48* | 1 | -1 | 13 | 19
N#Cc1ccc(CSc2ccc(S(=O)(=O)N3CCCC3)cn2)cc1 | -1 | -8 | -1 | 0 | 0 | .
CC1=C(C(=O)OC(C)C)C(c2cccs2)N2C(=O)CCSC2=N1 (centres undefined) | -15 | -4 | 0 | 1 | -16 | .
O=[N+]([O-])c1ccc(/C=C/c2ccc3ccccc3n2)cc1 | -120 | -259 | -1 | -3 | -10 | -362
C=CC[n+]1c(/C=C/c2ccc(OC(C)=O)c(OC)c2)ccc2ccccc21 | -53 | -62 | 2 | -1 | 2 | .
CC(C)(C)C1=CC(=Nc2ccccc2N)C=C(C(C)(C)C)C1=O | 2 | 6 | -1 | 0 | -57 | .
COc1cc(C[C@@H]2C(=O)OC[C@H]2Cc2ccc(OC)c(OC)c2)ccc1O | 42 | 85* | 4 | -3 | 2 | 70*
Cc1ccc(/C=C/C(=O)CCC(=O)O)cc1 | -9 | -7 | 2 | -1 | 0 | .
COc1cccc(NC(=O)c2c(F)cccc2F)c1 | 42 | 39* | 1 | 2 | -5 | 27
Cc1ccc(CNC(=O)C2CCN(c3nc(C)cc(C)n3)CC2)cc1 | -4 | 8 | 4 | -1 | 8 | .
COc1ccc(OC)c(S(=O)(=O)Nc2ccc(-c3ccc4nnc(C)n4n3)cc2)c1 | 9 | 50* | 1 | 6 | -11 | 39*
CC(C)(C)CN1C(N)=NC[C@@H]1Cc1ccc(O)cc1 | 2 | 44* | -2 | 2 | 5 | 15
CCOC(=O)c1sc(=NC(=O)c2ccc(C)cc2)n(C)c1C | -93 | -49 | 5 | 1 | -7 | .
Nc1ccc(-c2ncc(-c3ccccc3)o2)cc1 | -124 | 40* | -6 | -10 | -11 | -6
